Reference: PMC1316110 (Nucleic Acids Research, 2005)

What was measured:
[1] = biological target: T1, MtuLigA (Mycobacterium tuberculosis, UniProt P9WNV1); assay type: biochemical, M.tuberculosis; conditions: read-out: IC50 MtuLigA; 50 µM NAD+, 10% Me2SO, 1 h at 25°C
[2] = biological target: T2, T4 DNA ligase (Enterobacteria phage T4, UniProt P00970); experiment: In vitro ligase inhibition assay, 32P-labeled nicked 40 bp DNA substrate; assay type: biochemical, bacteriophage T4; conditions: read-out: IC50 T4Lig; 66 µM ATP, 10% Me2SO
T2 sequence (P00970 1-487): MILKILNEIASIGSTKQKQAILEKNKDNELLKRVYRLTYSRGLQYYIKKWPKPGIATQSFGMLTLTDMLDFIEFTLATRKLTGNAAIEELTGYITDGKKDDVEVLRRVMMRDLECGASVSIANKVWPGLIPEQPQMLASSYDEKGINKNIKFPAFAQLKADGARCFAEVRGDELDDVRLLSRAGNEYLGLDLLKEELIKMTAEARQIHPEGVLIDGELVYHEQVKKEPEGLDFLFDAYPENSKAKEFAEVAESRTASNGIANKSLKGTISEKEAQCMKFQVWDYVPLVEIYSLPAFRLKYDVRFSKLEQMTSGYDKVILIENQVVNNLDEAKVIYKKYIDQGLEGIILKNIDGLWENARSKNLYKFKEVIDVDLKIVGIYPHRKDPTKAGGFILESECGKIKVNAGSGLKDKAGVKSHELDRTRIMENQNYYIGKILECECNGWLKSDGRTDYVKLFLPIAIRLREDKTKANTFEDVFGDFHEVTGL

[3] = biological target: T1, MtuLigA; experiment: Mode of inhibition, Michaelis-Menten / Lineweaver-Burk kinetics; assay type: biochemical, M.tuberculosis; conditions: read-out: Km for NAD^+; absence of the inhibitor, 10% Me2SO
How it was run: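 Full-length recombinant MtuLigA (2 ng), 50 mM Tris–HCl pH 8.0, 5 mM DTT, 10 mM MgCl2, 10% Me2SO, 5′-32P-labelled nicked 40 bp duplex at 0.85 µM (saturating), NAD+ 0–50 µM, compound 0–250 or 0–450 µM; 1 h, 25°C. Ligation rate from gel scanning; Michaelis–Menten fit. Ki from apparent Km versus compound concentration. Mode from Lineweaver–Burk linear regression.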

Chloroquine [Compound 6]
IC50 [1]: 5 ± 0.3 µM | IC50 [2]: 3 ± 0.2 µM

NC(=O)c1ccc[n+]([C@@H]2O[C@H](COP(=O)([O-])OP(=O)(O)OC[C@H]3O[C@@H](n4cnc5c(N)ncnc54)[C@H](O)[C@@H]3O)[C@@H](O)[C@H]2O)c1 [NAD]
Km [3]: 1.56 µM

Doxorubicin [Compound 7]
IC50 [2]: 1600 ± 15 µM
